Assay results published in ChEMBL document CHEMBL3392966, “Antiproliferative activity of synthetic fatty acid amides from renewable resources” (Bioorg Med Chem, 2015).
Converted amounts (≈) assume the structure as drawn.

Legend:
U-251 [1] = test: Antiproliferative activity against human U251 cells after 48 hrs by sulforhodamine B assay; type: functional; details: U-251, 48 h
Outline: (§1)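 Tumor cells grown in RPMI 1640 with 5% fetal bovine serum, with penicillin/streptomycin in experimental cultures. Exposed in 96-well plates to samples in DMSO/RPMI at 0.25, 2.5, 25 and 250 µg/mL, 37 °C, 5% CO2, 48 h. Fixed with 50% trichloroacetic acid before (T0) and after treatment, protein stained with sulforhodamine B and read at 540 nm. GI50, TGI and LC50 in µg/mL from dose-response curves by non-linear regression.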

MCF7 [2] = test: Antiproliferative activity against human MCF7 cells after 48 hrs by sulforhodamine B assay; type: functional; details: MCF7, 48 h; outline: as §1
NCI/ADR-RES [3] = test: Antiproliferative activity against human NCI/ADR-RES cells after 48 hrs by sulforhodamine B assay; type: functional; outline: as §1
786-0 [4] = test: Antiproliferative activity against human 786-0 cells after 48 hrs by sulforhodamine B assay; type: functional; details: 786-0, 48 h; outline: as §1
NCI-H460 [5] = test: Antiproliferative activity against human NCI-H460 cells after 48 hrs by sulforhodamine B assay; type: functional; details: NCI-H460, 48 h; outline: as §1
[6] = Antiproliferative activity against human PC3 cells after 48 hrs by sulforhodamine B assay; type: functional; details: PC-3, 48 h; outline: as §1
[7] = Antiproliferative activity against human OVCAR3 cells after 48 hrs by sulforhodamine B assay; type: functional; details: OVCAR-3, 48 h; outline: as §1
HaCaT [8] = test: Cytotoxicity against human HaCaT cells after 48 hrs by sulforhodamine B assay; type: cell-based
U-251 [9] = test: Antiproliferative activity against human U251 cells assessed as tumor growth inhibition after 48 hrs by sulforhodamine B assay; type: functional; details: U-251, 48 h; outline: as §1
MCF7 [10] = test: Antiproliferative activity against human MCF7 cells assessed as tumor growth inhibition after 48 hrs by sulforhodamine B assay; type: functional; details: MCF7, 48 h; outline: as §1
NCI/ADR-RES [11] = test: Antiproliferative activity against human NCI/ADR-RES cells assessed as tumor growth inhibition after 48 hrs by sulforhodamine B assay; type: functional; outline: as §1
786-0 [12] = test: Antiproliferative activity against human 786-0 cells assessed as tumor growth inhibition after 48 hrs by sulforhodamine B assay; type: functional; details: 786-0, 48 h; outline: as §1
NCI-H460 [13] = test: Antiproliferative activity against human NCI-H460 cells assessed as tumor growth inhibition after 48 hrs by sulforhodamine B assay; type: functional; details: NCI-H460, 48 h; outline: as §1
[14] = Antiproliferative activity against human PC3 cells assessed as tumor growth inhibition after 48 hrs by sulforhodamine B assay; type: functional; details: PC-3, 48 h; outline: as §1
[15] = Antiproliferative activity against human OVCAR3 cells assessed as tumor growth inhibition after 48 hrs by sulforhodamine B assay; type: functional; details: OVCAR-3, 48 h; outline: as §1
HaCaT [16] = test: Cytotoxicity against human HaCaT cells assessed as tumor growth inhibition after 48 hrs by sulforhodamine B assay; type: cell-based
Outline: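 Non-tumor lines (human HaCaT keratinocytes; Vero) in RPMI 1640 with 5% FBS, with penicillin/streptomycin added to experimental cultures. 48 h exposure at 0.25–250 µg/mL (DMSO/RPMI), 37 °C, 5% CO2. TCA fixation at time zero and at end, sulforhodamine B protein stain, absorbance 540 nm. TGI (total growth inhibition) from non-linear regression of the dose-response curve.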

Compound	GI50 (U-251 [1])	GI50 (MCF7 [2])	GI50 (NCI/ADR-RES [3])	GI50 (786-0 [4])	GI50 (NCI-H460 [5])	GI50 [6]	GI50 [7]	LC50 (HaCaT [8])	TGI (U-251 [9])	TGI (MCF7 [10])	TGI (NCI/ADR-RES [11])	TGI (786-0 [12])	TGI (NCI-H460 [13])	TGI [14]	TGI [15]	TGI (HaCaT [16])
CCCCCCCC/C=C\CCCCCCCC(=O)N1CCOCC1	2.8 µg/mL (≈ 7.96 µM)	4.9 µg/mL (≈ 13.9 µM)	3.3 µg/mL (≈ 9.39 µM)	4.5 µg/mL (≈ 12.8 µM)	7.9 µg/mL (≈ 22.5 µM)	5.2 µg/mL (≈ 14.8 µM)	4.9 µg/mL (≈ 13.9 µM)	5.3 µg/mL (≈ 15.1 µM)	6.6 µg/mL (≈ 18.8 µM)	13.1 µg/mL (≈ 37.3 µM)	10.6 µg/mL (≈ 30.2 µM)	11.2 µg/mL (≈ 31.9 µM)	34.7 µg/mL (≈ 98.7 µM)	14.8 µg/mL (≈ 42.1 µM)	13.9 µg/mL (≈ 39.5 µM)	23.2 µg/mL (≈ 66 µM)
CCCCCC[C@@H](O)C/C=C\CCCCCCCC(=O)N1CCOCC1	33.1 µg/mL (≈ 90 µM)	41.8 µg/mL (≈ 114 µM)	29.4 µg/mL (≈ 80 µM)	36 µg/mL (≈ 97.9 µM)	49.1 µg/mL (≈ 134 µM)	38.5 µg/mL (≈ 105 µM)	31 µg/mL (≈ 84.3 µM)	41.3 µg/mL (≈ 112 µM)	54.5 µg/mL (≈ 148 µM)	116 µg/mL (≈ 314 µM)	143 µg/mL (≈ 388 µM)	75.7 µg/mL (≈ 206 µM)	152 µg/mL (≈ 415 µM)	72.6 µg/mL (≈ 198 µM)	62.2 µg/mL (≈ 169 µM)	97.4 µg/mL (≈ 265 µM)
CCCCCCCCCCCCCCCCCC(=O)N[C@H](C)c1ccccc1	161 µg/mL (≈ 414 µM)	0.06 µg/mL (≈ 0.155 µM)	25.7 µg/mL (≈ 66.3 µM)						> 250 µg/mL	> 250 µg/mL	> 250 µg/mL	> 250 µg/mL	> 250 µg/mL	> 250 µg/mL	> 250 µg/mL	> 250 µg/mL
CCCCCCCCCCCCCCCCCC(=O)N[C@@H](C)c1ccccc1								69.5 µg/mL (≈ 179 µM)	> 250 µg/mL	> 250 µg/mL	> 250 µg/mL	> 250 µg/mL	> 250 µg/mL	> 250 µg/mL	> 250 µg/mL	> 250 µg/mL
CCCCCCCCCCCCCCCC(=O)NCc1ccccc1									> 250 µg/mL	> 250 µg/mL	> 250 µg/mL	> 250 µg/mL	> 250 µg/mL	> 250 µg/mL	> 250 µg/mL	> 250 µg/mL
CCCCCCCCCCCCCCCC(=O)N1CCOCC1	25 µg/mL (≈ 76.8 µM)	15.4 µg/mL (≈ 47.3 µM)	6.2 µg/mL (≈ 19 µM)	33.1 µg/mL (≈ 102 µM)	34.1 µg/mL (≈ 105 µM)	22.2 µg/mL (≈ 68.2 µM)	33.1 µg/mL (≈ 102 µM)	28.9 µg/mL (≈ 88.8 µM)	55.9 µg/mL (≈ 172 µM)	54.7 µg/mL (≈ 168 µM)	70.3 µg/mL (≈ 216 µM)	69.9 µg/mL (≈ 215 µM)	91 µg/mL (≈ 280 µM)	36.7 µg/mL (≈ 113 µM)	72.7 µg/mL (≈ 223 µM)	73.7 µg/mL (≈ 226 µM)
CCCCCCCC/C=C/CCCCCCCC(=O)N[C@@H](C)c1ccccc1		110 µg/mL (≈ 286 µM)					21.7 µg/mL (≈ 56.3 µM)	24.6 µg/mL (≈ 63.8 µM)	> 250 µg/mL	> 250 µg/mL	> 250 µg/mL	> 250 µg/mL	> 250 µg/mL	> 250 µg/mL	> 250 µg/mL	> 250 µg/mL
CCCCCCCCCCCCCCCCCC(=O)N1CCOCC1	39.9 µg/mL (≈ 113 µM)	42.8 µg/mL (≈ 121 µM)	33.1 µg/mL (≈ 93.6 µM)	41.1 µg/mL (≈ 116 µM)	53.1 µg/mL (≈ 150 µM)	41.1 µg/mL (≈ 116 µM)	43.3 µg/mL (≈ 122 µM)	41.5 µg/mL (≈ 117 µM)	82.6 µg/mL (≈ 234 µM)	81.7 µg/mL (≈ 231 µM)	86.9 µg/mL (≈ 246 µM)	85.6 µg/mL (≈ 242 µM)	161 µg/mL (≈ 455 µM)	102 µg/mL (≈ 290 µM)	111 µg/mL (≈ 314 µM)	94.2 µg/mL (≈ 266 µM)
CCCCCCCCCCCCCCCCCC(=O)NCCO [N-(2-HYDROXYETHYL)STEARAMIDE]	117 µg/mL (≈ 357 µM)	130 µg/mL (≈ 395 µM)	158 µg/mL (≈ 481 µM)			75.6 µg/mL (≈ 231 µM)	158 µg/mL (≈ 481 µM)	117.7 µg/mL (≈ 359 µM)	> 250 µg/mL	> 250 µg/mL	> 250 µg/mL	> 250 µg/mL	> 250 µg/mL	> 250 µg/mL	> 250 µg/mL	> 250 µg/mL
CCCCCCCCCCCCCCCC(=O)NCCO [PALMIDROL]			158 µg/mL (≈ 527 µM)						> 250 µg/mL	> 250 µg/mL	> 250 µg/mL	> 250 µg/mL	> 250 µg/mL	> 250 µg/mL	> 250 µg/mL	> 250 µg/mL
